Experimental data as given in ChEMBL document CHEMBL4765328 (Eur J Med Chem, 2020).
Activity calls are given as the source filed them. The rule behind the calls is not given here.

What was measured:
HeLa [1] = assay: Induction of apoptosis in human HeLa cells assessed as late apoptotic cells at 10 nM measured after 24 hrs by Annexin V-FITC/propidium iodide staining based flow cytometry (reference value: 6.07 %); format: functional
Bos taurus [2] = species on record: Bos taurus; assay: Inhibition of [3H]colchicine binding to bovine brain tubulin at 5 uM relative to control
In short: (§1)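 [3H]colchicine binding to purified tubulin, with tubulin at 0.5 µM and colchicine at 5 µM. Compounds tested at 5 and 0.5 µM. CA-4 was run in contemporaneous experiments for comparison.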

HeLa [3] = assay: Induction of apoptosis in human HeLa cells assessed as viable cells at 10 nM measured after 48 hrs by Annexin V-FITC/propidium iodide staining based flow cytometry (reference value: 89.57 %); format: functional; details: read-out: Activity
HeLa [4] = assay: Induction of apoptosis in human HeLa cells assessed as increase in bcl-2 phosphorylation at 10 nM after 24 hrs by Western blot analysis; format: functional, cell-based
In short: (§2)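 HeLa cells treated 24 or 48 h, then washed in cold PBS and lysed in 0.1% Triton X-100/RNase A at 0 °C. Lysates were cleared at 15,000 x g. 10 µg protein was run on SDS-PAGE and blotted to PVDF, blocked in 5% BSA, and probed 2 h at room temperature with primary antibodies. HRP secondary and ECL detection followed; β-actin reprobe served as loading control.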

[5] = Antitumor activity mouse E0771 cells implanted in C57BL/6 mouse assessed as reduction tumor mass at 15 mg/kg, ip administered every other day relative to control; format: functional, EO771; design: scale not given: the % may be the effect or the level left
In short: (§3)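 Seven-week-old female C57BL/6 mice received 4 x 10^5 E0771 cells orthotopically in the mammary fat pad and were randomized once tumors were palpable. Dosing was ip every other day at 5 or 15 mg/kg, with DMSO vehicle in 100 µL. Caliper volume was V=(D×d²)/2, and tumor weight was taken at endpoint; n=5/group. Analysis used two-way ANOVA with Bonferroni.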

EO771 = assay: Antitumor activity against mouse E0771 cells implanted in ip dosed C57BL/6 mouse assessed as reduction tumor growth administered every other day; format: functional, organism-based; details: dose 5-15 mg/kg; in short: as §3
[6] = Inhibition of bovine brain tubulin polymerisation preincubated with compound followed by GTP addition and measured after 20 mins by turbidimetry based spectrophotometric method; format: tissue-based, Bos taurus
In short: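 Bovine brain tubulin (10 µM) in glutamate buffer, preincubated with varying compound concentrations at 30 °C, then cooled to 0 °C. GTP added to 0.4 mM final, then warmed to 30 °C in a recording spectrophotometer. Assembly followed by turbidity at 350 nm.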

HeLa [7] = assay: Induction of apoptosis in human HeLa cells assessed as necrotic cells at 10 nM measured after 48 hrs by Annexin V-FITC/propidium iodide staining based flow cytometry (reference value: 2.26 %); format: functional
Jurkat = assay: Antiproliferative activity against human Jurkat cells assessed as inhibition of cell growth; format: functional, cell-based
In short: (§4)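 Compounds from 10 mM DMSO stocks; final DMSO ≤0.25%. Growth inhibition of cancer cell lines read from dose-response curves; IC50 as mean ± SEM of at least three independent experiments.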

[8] = Cytotoxicity against normal human astrocytes assessed as inhibition of cell growth; format: cell-based, Astrocyte
HeLa [9] = assay: Induction of apoptosis in human HeLa cells assessed as increase in cleavage of caspase 9 at 10 nM after 24 hrs by Western blot analysis; format: functional, cell-based; in short: as §2
HeLa [10] = assay: Induction of apoptosis in human HeLa cells assessed as late apoptotic cells at 10 nM measured after 48 hrs by Annexin V-FITC/propidium iodide staining based flow cytometry (reference value: 6.07 %); format: functional
HeLa [11] = assay: Induction of cell cycle arrest in human HeLa cells assessed as accumulation at G2/M phase at 10 nM after 24 hrs by PI staining based flow cytometric analysis; format: functional
In short: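 HeLa cells treated 24 h, then fixed in cold 70% ethanol. They were lysed with 0.1% Triton X-100 plus RNase A and stained with PI for flow cytometric DNA content. Means ± SEM of two independent experiments.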

Daoy = assay: Antiproliferative activity against human Daoy cells assessed as inhibition of cell growth; format: functional, cell-based; in short: as §4
HeLa [12] = assay: Downregulation of MAD-2 expression in human HeLa cells at 10 nM after 24 hrs by Western blot analysis; format: functional, cell-based; in short: as §2
SEM cells = assay: Potency index, ratio of CA-4 IC50 to compound IC50 for human SEM cells assessed as inhibition of cell growth; format: functional
HUVEC [13] = assay: Antivascular activity against HUVEC assessed as effect on meshes area in preformed capillary like tube network at 10 nM incubated for 1 hr by imaging analysis; format: functional, cell-based; details: Homo sapiens
In short: (§5)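 HUVECs used at passages 1–6 in M200 with low-serum growth supplement. 6 x 10^4 cells seeded on gelled Matrigel (37 °C, 30 min) and left 6 h to form tubes. Preformed networks then treated 1 h at 10 or 100 nM and photographed at five fields per well. Image analysis gave segment length, mesh area and number, covered area and branch points; three independent experiments.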

HeLa [14] = assay: Induction of cell cycle arrest at G2/M phase in human HeLa cells assessed as increase in cyclin B1 expression after 24 to 48 hrs by Western blot analysis; format: functional, cell-based; details: dose 10-50 nM, time 24-48 hrs; in short: as §2
[15] = Toxicity in C57BL/6 mouse implanted with mouse E0771 cells assessed as reduction in body weight at 15 mg/kg, ip administered every other day; format: organism-based; details: in vivo
In short: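 Seven-week-old female C57BL/6 mice received 4 × 10^5 E0771 cells orthotopically into the mammary fat pad. Once tumors were palpable, mice were randomized and given ip injections every other day (15 or 5 mg/kg, or vehicle DMSO; CA-4P 30 mg/kg as reference). Body weight was followed during treatment; n = 5 mice/group.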

HUVEC [16] = assay: Antivascular activity against HUVEC assessed as effect on segment length in preformed capillary like tube network at 10 nM incubated for 1 hr by imaging analysis; format: functional, cell-based; details: Homo sapiens; in short: as §5
HeLa [17] = assay: Induction of mitochondrial membrane potential loss in human HeLa cells assessed as cells with polarized mitochondrial membrane at 10 nM after 24 hrs by JC-1 dye-based flow cytometric analysis (reference value: 94.3 %); format: functional
HeLa [18] = assay: Downregulation of MAD-2 expression in human HeLa cells at 10 nM after 48 hrs by Western blot analysis; format: functional, cell-based; in short: as §2
HeLa [19] = assay: Induction of microtubule network depolymerization in human HeLa cells assessed as appearance of disorganised microtubules at 100 nM after 24 hrs by immunofluorescence staining based confocal microscopic analysis; format: cell-based
In short: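 HeLa cells treated 24 h at 10, 50 or 100 nM. They were then fixed in cold 4% formaldehyde for 15 min and stained with anti-β-tubulin for 2 h at room temperature. Alexa 488 secondary and DAPI counterstain followed; imaged by confocal microscopy at 20X.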

HeLa [20] = assay: Induction of mitochondrial membrane potential loss in human HeLa cells assessed as cells with polarized mitochondrial membrane at 10 nM after 48 hrs by JC-1 dye-based flow cytometric analysis (reference value: 94.3 %); format: functional
HeLa [21] = assay: Induction of apoptosis in human HeLa cells assessed as necrotic cells at 10 nM measured after 24 hrs by Annexin V-FITC/propidium iodide staining based flow cytometry (reference value: 2.26 %); format: functional
HeLa [22] = assay: Induction of apoptosis in human HeLa cells assessed as increase in PARP cleavage at 10 nM after 48 hrs by Western blot analysis; format: functional, cell-based; in short: as §2
Bos taurus [23] = species on record: Bos taurus; assay: Inhibition of [3H]colchicine binding to bovine brain tubulin at 0.5 uM relative to control; format: tissue-based; in short: as §1

CCOc1ccc2c(C(=O)c3cc(OC)c(OC)c(OC)c3)c(N)oc2c1
Activity (HeLa [1]): 14.05%
inhibition (Bos taurus [2]): 99%
viability at 0.01 µM (HeLa [3]): 31.3%
Activity (HeLa [4]): Active
Activity [5]: 45.7%
Activity (EO771): Dose-dependent effect
IC50 [6]: 370 nM
Activity (HeLa [7]): 21.63%
IC50 (Jurkat): 0.28 nM
GI50 [8]: > 10000 nM
Activity (HeLa [9]): Active
Activity (HeLa [10]): 23.53%
Activity (HeLa [11]): Active
IC50 (Daoy): 0.005 nM
Activity (HeLa [12]): Active
Ratio IC50 (SEM cells): 16
Activity (HUVEC [13]): Active
Activity (HeLa [14]): Dose-dependent effect
Activity [15]: Non-Toxic
Activity (HUVEC [16]): Active
Activity (HeLa [17]): 75.7%
Activity (HeLa [18]): Active
Activity (HeLa [19]): Active
Activity (HeLa [20]): 45.3%
Activity (HeLa [21]): 14.77%
Activity (HeLa [22]): Active
inhibition (Bos taurus [23]): 86%
